From ChEMBL document CHEMBL1128718, “2-Substituted penems with amino acid-related side chains: synthesis and antibacterial activity of a new series of beta-lactam antibiotics” (1995)
Values after ≈ are worked out from the molar mass of the structure shown.

How the values were obtained:
Type in all cases: functional
Pseudomonas aeruginosa [1] = test: In Vitro antibacterial activity against (Pa) Pseudomonas aeruginosa ATCC 27853
Method in brief: (§1)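 Panel of standard ATCC strains plus modified strains: methicillin-resistant, hyperpermeable, β-lactamase-producing (TEM1, TEM2, SHV) and β-lactamase-lacking. MIC determined in Mueller Hinton 2 medium, inoculum 10⁴ cells/mL, incubated 24 h at 37 °C.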

Enterococcus faecalis = test: In Vitro antibacterial activity against (Ef) Enterococcus faecalis ATCC 29212; method in brief: as §1
Pseudomonas aeruginosa [2] = test: In Vitro antibacterial activity against (Pa G242) hyperpermeable Pseudomonas aeruginosa strain; method in brief: as §1
Staphylococcus aureus [3] = test: In vitro antibacterial activity against Sa MR(I) heterogeneous methicillin resistant Staphylococcus aureus
Method in brief: (§2)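 MIC was determined in Mueller Hinton 2 medium with an inoculum of 10⁴ cells/mL and incubation for 24 h at 37 °C. Strains: Sa(I) is S. aureus ATCC 29213; Sa MR(I) is a heterogeneous methicillin-resistant S. aureus; Sa MR(II) is a homogeneous methicillin-resistant S. aureus.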

Escherichia coli [4] = test: In Vitro antibacterial activity against (Ec L) Escherichia coli […] strain; method in brief: as §1
Staphylococcus aureus [5] = test: In vitro antibacterial activity against Sa(I) Staphylococcus aureus ATCC 29213; method in brief: as §2
Pseudomonas aeruginosa [6] = test: In Vitro antibacterial activity against (Pa) hyperpermeable Pseudomonas aeruginosa […] strain; method in brief: as §1
Escherichia coli [7] = test: In Vitro antibacterial activity against (Ec SHV) Escherichia coli […] strain; method in brief: as §1
Escherichia coli [8] = test: In Vitro antibacterial activity against (Ec TEM2) Escherichia coli […] strain; method in brief: as §1
Escherichia coli [9] = test: In Vitro antibacterial activity against (Ec) Escherichia coli ATCC 25922; method in brief: as §1
Escherichia coli [10] = test: In Vitro antibacterial activity against (Ec DC2) hyperpermeable Escherichia coli strain; method in brief: as §1
Staphylococcus aureus [11] = test: In vitro antibacterial activity against Sa MR(II) homogeneous methicillin resistant Staphylococcus aureus; method in brief: as §2
Staphylococcus aureus [12] = test: In vitro antibacterial activity against Sa(II) Staphylococcus aureus ATCC 25923; method in brief: as §1
Escherichia coli [13] = test: In Vitro antibacterial activity against (Ec TEM1) Escherichia coli […] strain; method in brief: as §1

Row | Structure (SMILES) | MIC (Pseudomonas aeruginosa [1]) [µg/mL] | MIC (Enterococcus faecalis) [µg/mL] | MIC (Pseudomonas aeruginosa [2]) [µg/mL] | MIC (Staphylococcus aureus [3]) [µg/mL] | MIC (Escherichia coli [4]) [µg/mL] | MIC (Staphylococcus aureus [5]) [µg/mL] | MIC (Pseudomonas aeruginosa [6]) [µg/mL] | MIC (Escherichia coli [7]) [µg/mL] | MIC (Escherichia coli [8]) [µg/mL] | MIC (Escherichia coli [9]) [µg/mL] | MIC (Escherichia coli [10]) [µg/mL] | MIC (Staphylococcus aureus [11]) [µg/mL] | MIC (Staphylococcus aureus [12]) [µg/mL] | MIC (Escherichia coli [13]) [µg/mL]
1 | C[C@@H](O)[C@H]1C(=O)N2C(C(=O)O)=C(CN3C[C@H](O)C[C@@H]3C(N)=O)S[C@H]12 | > 64 | 32 (≈ 89.5 µM) | 2 (≈ 5.6 µM) | 0.25 (≈ 0.7 µM) | 2 (≈ 5.6 µM) | 0.25 (≈ 0.7 µM) | 0.5 (≈ 1.4 µM) | 2 (≈ 5.6 µM) | 2 (≈ 5.6 µM) | 2 (≈ 5.6 µM) | 2 (≈ 5.6 µM) | 8 (≈ 22.4 µM) | 0.25 (≈ 0.7 µM) | 2 (≈ 5.6 µM)
2 | C[C@@H](O)[C@H]1C(=O)N2C(C(=O)O)=C(CN3CCCC(C(N)=O)C3)S[C@H]12 (some centres not stated) | > 64 | 32 (≈ 90 µM) | 4 (≈ 11.3 µM) | 0.12 (≈ 0.338 µM) | 8 (≈ 22.5 µM) | 0.06 (≈ 0.169 µM) | 1 (≈ 2.81 µM) | 4 (≈ 11.3 µM) | 4 (≈ 11.3 µM) | 4 (≈ 11.3 µM) | 4 (≈ 11.3 µM) | 2 (≈ 5.63 µM) | 0.06 (≈ 0.169 µM) | 4 (≈ 11.3 µM)
3 | C[C@H](C(N)=O)N(C)CC1=C(C(=O)O)N2C(=O)[C@H]([C@@H](C)O)[C@H]2S1 | > 64 | 2 (≈ 6.07 µM) | 0.25 (≈ 0.759 µM) | 0.06 (≈ 0.182 µM) | 0.12 (≈ 0.364 µM) | 0.03 (≈ 0.0911 µM) | 2 (≈ 6.07 µM) | 1 (≈ 3.04 µM) | 0.25 (≈ 0.759 µM) | 0.12 (≈ 0.364 µM) | 2 (≈ 6.07 µM) | 2 (≈ 6.07 µM) | 0.06 (≈ 0.182 µM) | 0.25 (≈ 0.759 µM)
4 | C[C@@H](O)[C@H]1C(=O)N2C(C(=O)O)=C(CN(CC(N)=O)CC(N)=O)S[C@H]12 | > 64 | > 64 | 0.25 (≈ 0.698 µM) | 0.25 (≈ 0.698 µM) | 0.25 (≈ 0.698 µM) | 0.12 (≈ 0.335 µM) | 0.5 (≈ 1.4 µM) | 0.5 (≈ 1.4 µM) | 0.25 (≈ 0.698 µM) | 0.12 (≈ 0.335 µM) | 0.25 (≈ 0.698 µM) | 1 (≈ 2.79 µM) | 0.06 (≈ 0.167 µM) | 0.25 (≈ 0.698 µM)
5 | C[C@@H](O)[C@H]1C(=O)N2C(C(=O)O)=C(CN3CCC[C@H]3C(=O)O)S[C@H]12 | > 64 | > 64 | 4 (≈ 11.7 µM) | 1 (≈ 2.92 µM) | 8 (≈ 23.4 µM) | 0.03 (≈ 0.0876 µM) | 32 (≈ 93.5 µM) | 8 (≈ 23.4 µM) | 32 (≈ 93.5 µM) | 2 (≈ 5.84 µM) | 16 (≈ 46.7 µM) | 32 (≈ 93.5 µM) | 0.5 (≈ 1.46 µM) | 8 (≈ 23.4 µM)
6 | CCN(CC(N)=O)CC1=C(C(=O)O)N2C(=O)[C@H]([C@@H](C)O)[C@H]2S1 | > 64 |  | 0.5 (≈ 1.52 µM) |  | 0.5 (≈ 1.52 µM) | 0.06 (≈ 0.182 µM) | 2 (≈ 6.07 µM) | 1 (≈ 3.04 µM) | 1 (≈ 3.04 µM) | 0.5 (≈ 1.52 µM) | 1 (≈ 3.04 µM) | 2 (≈ 6.07 µM) | 0.06 (≈ 0.182 µM) | 0.5 (≈ 1.52 µM)
7 | CCCCOC(=O)CN(C)CC1=C(C(=O)O)N2C(=O)[C@H]([C@@H](C)O)[C@H]2S1 | > 64 | 8 (≈ 21.5 µM) | > 64 | 0.5 (≈ 1.34 µM) | > 64 | 0.5 (≈ 1.34 µM) | > 64 | > 64 | > 64 | 32 (≈ 85.9 µM) | 1 (≈ 2.68 µM) | 16 (≈ 43 µM) | 0.25 (≈ 0.671 µM) | > 64
8 | C[C@@H](O)[C@H]1C(=O)N2C(C(=O)O)=C(CN(C)CC(=O)NCC(N)=O)S[C@H]12 | > 64 | 8 (≈ 21.5 µM) | 0.5 (≈ 1.34 µM) | 0.25 (≈ 0.671 µM) | 0.5 (≈ 1.34 µM) | 0.25 (≈ 0.671 µM) | 1 (≈ 2.69 µM) | 0.5 (≈ 1.34 µM) | 0.5 (≈ 1.34 µM) | 0.25 (≈ 0.671 µM) | 1 (≈ 2.69 µM) | 4 (≈ 10.7 µM) | 0.12 (≈ 0.322 µM) | 0.5 (≈ 1.34 µM)
9 | COC(=O)[C@@H]1CCCN1CC1=C(C(=O)O)N2C(=O)[C@H]([C@@H](C)O)[C@H]2S1 | > 64 | 8 (≈ 22.4 µM) | 8 (≈ 22.4 µM) | 0.25 (≈ 0.701 µM) | 4 (≈ 11.2 µM) | 0.25 (≈ 0.701 µM) | 4 (≈ 11.2 µM) | 8 (≈ 22.4 µM) | 8 (≈ 22.4 µM) | 4 (≈ 11.2 µM) | 2 (≈ 5.61 µM) | 4 (≈ 11.2 µM) | 0.12 (≈ 0.337 µM) | 8 (≈ 22.4 µM)
10 | C[C@@H](O)[C@H]1C(=O)N2C(C(=O)O)=C(SCCNC=N)C[C@H]12 [IMIPENEM ANHYDROUS] | 1 (≈ 3.34 µM) | 0.5 (≈ 1.67 µM) | 0.25 (≈ 0.835 µM) | 0.12 (≈ 0.401 µM) | 0.12 (≈ 0.401 µM) | 0.015 (≈ 0.0501 µM) | 0.25 (≈ 0.835 µM) | 0.25 (≈ 0.835 µM) | 0.25 (≈ 0.835 µM) | 0.12 (≈ 0.401 µM) | 0.5 (≈ 1.67 µM) | 0.25 (≈ 0.835 µM) | 0.015 (≈ 0.0501 µM) | 0.25 (≈ 0.835 µM)
11 | C[C@@H](O)[C@H]1C(=O)N2C(C(=O)O)=C(COC(N)=O)S[C@H]12 [RITIPENEM] | > 64 | 2 (≈ 6.94 µM) | 1 (≈ 3.47 µM) | 0.12 (≈ 0.416 µM) | 1 (≈ 3.47 µM) | 0.12 (≈ 0.416 µM) | 0.5 (≈ 1.73 µM) | 1 (≈ 3.47 µM) | 1 (≈ 3.47 µM) | 0.5 (≈ 1.73 µM) | 1 (≈ 3.47 µM) | 2 (≈ 6.94 µM) | 0.06 (≈ 0.208 µM) | 1 (≈ 3.47 µM)
